Screening results (PubChem BioAssay)
Only some compounds are listed: those with a hit (about 2.4% of all), similar ones and a draw of the others.
SUMO1-SIM PPI = alters human SUMO1 binding to SIM partners; inhibition, % at 20 µM; 0.33% of 360,000 active; AID 602429; P63165; SUMO1 binding to a labelled peptide, TR-FRET, 1 h; in the data active means inhibition above about 37%
DNMT1 inh = blocks human DNA methyltransferase DNMT1. P26358. DNMT1 molecular beacon, Hinp1I cleavage, fluorescence. inhibition (reported as % activation of signal), % at 10 µM. 0.83% of 360,000 active. AID 588458; in the data active means inhibition above about 50%
STEP block = blocks human striatal-enriched tyrosine phosphatase; P54829; recombinant STEP, OMFP fluorogenic substrate, fluorescence; inhibition, % at 20 µM; 0.25% of 360,000 active; AID 588621;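 active means inhibition at 20 µM, scaled per plate between control wells, above about 37%, limit read from the data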
Target sequence (P54829 whole entry, looked up): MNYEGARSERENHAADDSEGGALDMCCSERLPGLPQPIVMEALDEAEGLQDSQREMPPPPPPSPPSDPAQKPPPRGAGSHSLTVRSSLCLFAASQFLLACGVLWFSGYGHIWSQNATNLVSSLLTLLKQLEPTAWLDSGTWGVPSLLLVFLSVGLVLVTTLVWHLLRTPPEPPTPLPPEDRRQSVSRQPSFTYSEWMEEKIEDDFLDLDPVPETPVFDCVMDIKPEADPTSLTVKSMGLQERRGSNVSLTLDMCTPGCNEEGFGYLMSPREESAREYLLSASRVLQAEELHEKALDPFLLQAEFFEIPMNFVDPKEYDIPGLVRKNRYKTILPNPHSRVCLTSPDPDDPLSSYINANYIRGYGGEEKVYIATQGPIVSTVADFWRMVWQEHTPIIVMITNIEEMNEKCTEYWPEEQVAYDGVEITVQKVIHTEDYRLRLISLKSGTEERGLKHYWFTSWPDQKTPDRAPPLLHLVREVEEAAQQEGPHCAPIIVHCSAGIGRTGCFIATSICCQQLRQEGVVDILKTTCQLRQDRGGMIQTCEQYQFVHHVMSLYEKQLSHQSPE
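material = STEP tyrosine phosphatase | reagent = fluorogenic phosphatase substrate OMFP at 25 µM final | doses = single compound dose of 20 µM, 1% DMSO final | schedule = 20 min reaction, room temperature, in the dark | measured by = fluorescence, 480/540 nm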
Scp1 inh = blocks human Scp-1 phosphatase activity; AID 493091; 0.88% of 340,000 active; Recombinant Scp1, phosphopeptide, malachite green phosphate absorbance; Q9GZU7; inhibition, % at 20 µM;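 active means inhibition above about 50% at 20 µM, limit read from the data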
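Test system – truncated SCP-1 phosphatase (76-261aa) · Reagent – Phosphorylated 17-residue peptide substrate · Incubation – 45 min room-temperature reaction, 5 min colour, 30 min stabiliser · Detection – colorimetric phosphate reagent with accelerator and stabiliser, absorbance at 630 nm · Measure – % inhibition at 20 µM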
NadD inh = inhibitors of Staphylococcus aureus NadD; purified NadD enzyme, colorimetric absorbance read-out; inhibition, % at 20 µM; 0.78% of 360,000 active; AID 602399; in the data active means inhibition above about 26%
LMPTP inh = LMPTP (human) inhibition. AID 651560. 0.22% of 360,000 active. recombinant LMPTP-A, OMFP fluorogenic substrate, fluorescence intensity. inhibition, % at 20 µM;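 active means compounds that cut the enzyme signal by at least half of the control window in the single-dose screen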
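Material: LMPTP-A; amount: 0.625 nM enzyme; doses: single 20 µM dose; times: reaction 50 min, room temperature, dark; technique: fluorescence intensity of OMFP turnover product; benchmarks: no-enzyme and uninhibited controls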
Scp-1 conf = confirmation of human Scp-1 phosphatase inhibitors; shares compounds with Scp1 inh; recombinant SCP-1 catalytic domain, phosphate release, malachite green absorbance; inhibition, % at 20 µM; 61% of 2,500 active
MG interference = interferes with malachite green readout, flagging false Scp-1 hits. shares compounds with Scp1 inh. Colorimetric interference counterscreen, malachite green absorbance 630 nm. apparent inhibition (interference), % at 20 µM. 2,500 tested, under 10 active;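 further: compounds added after enzyme reaction finished so only phosphate colour detection is probed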
Scp1 DSF = Scp-1 (human) binding by thermal shift; shares compounds with Scp1 inh; Recombinant SCP1, Sypro Orange thermal shift Tm; thermal shift relative to vanadate control, % at 40 µM; 25% of 1,500 active; AID 540329;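 active means substances whose mean melting-temperature shift, as a percentage of the reference inhibitor's shift, reaches about 5.3%, limit read from the data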
Numbers stand for hits; 0 = inactive; - = not tested or not shown.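 How the source made its calls, unless noted: active means inhibition of at least 30% at 20 µM; inactive means the rest.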

SMILES	SUMO1-SIM PPI	DNMT1 inh	STEP block	Scp1 inh	NadD inh	LMPTP inh	Scp-1 conf	MG interference	others
CC(=O)NC(Cc1c[nH]c2ccccc12)C(=O)NCc1ccco1 (stereo not given)	0	0	0	0	0	0	-	-
O=C(Nc1ccccc1C(=O)N1CCOCC1)c1ccc(Br)cc1	0	0	0	0	0	0	-	-
C[C@H](CO)N1C[C@H](C)[C@@H](CN(C)S(=O)(=O)c2ccccc2)Oc2ccc(NC(=O)Nc3ccccc3)cc2C1=O	0	0	0	59	0	0	0	0
O=C1CN(S(=O)(=O)c2cccc(C(=O)O)c2)c2ccccc2N1	0	0	0	0	0	0	-	-
O=c1cc[nH]c2c(Cl)cccc12	0	0	0	0	0	0	-	-
Cc1ccc(OCC(=O)N/N=C\c2ccc(O)c([N+](=O)[O-])c2)c([N+](=O)[O-])c1	0	0	0	66.6	0	0	41.8	0	Scp1 DSF=9.8
C=CC[N+](C)(C)CCCNC(=O)/C=N/O	0	0	0	55.5	0	0	0	0
COc1ccc(Cl)cc1C(=O)OCC(=O)c1c(N)n(C)c(=O)n(C)c1=O	0	0	0	-	0	0	-	-
COc1cc(C2CC(=O)NC3=C2C(=O)CC(C)(C)C3)ccc1O (stereo not given)	0	0	0	0	0	0	0	0
Oc1c(Br)cc(/C=N/n2c(-c3ccccc3)n[nH]c2=S)cc1Br	0	0	0	56	0	0	80	0	Scp1 DSF=9.1
CCOC(=O)Cc1csc(NC(=O)c2cc(=O)c3ccccc3o2)n1	0	0	0	0	0	0	-	-
COc1ccc2c(c1)c(=O)oc1c(C)c(OCc3ccc(C(=O)O)cc3)ccc12	44.8	0	41.2	92.7	0	57.8	58.4	0	Scp1 DSF=0
Cc1cc(C)cc(NC(=O)CN2CCN(CCN=CC3=C(O)CC(c4ccc(Cl)cc4)CC3=O)CC2)c1 (stereo not given)	0	0	0	0	0	0	-	-
O=C(Nc1cccc(Cl)c1)c1cccc(Oc2ccc([N+](=O)[O-])cc2Cl)c1	0	0	0	0	0	0	-	-
COc1ccc(N2C3=C(C(=O)CC(C)(C)C3)C(c3ccccc3OC)C3=C2CC(C)(C)CC3=O)cc1	0	0	0	0	0	0	-	-
Cc1ccc(CNC(=O)c2ccc3c(=O)c(O)c(-c4ccc(C)cc4)[nH]c3c2)cc1	0	0	0	56	0	0	51	0	Scp1 DSF=0
COC(=O)[C@H](CC(C)C)NC(=O)NCCC1=CCCCC1	0	0	0	85.1	0	0	0	0
CC(NC(=O)/C(C#N)=C/c1ccc(OCC(=O)O)cc1)c1ccccc1 (stereo not given)	0	0	0	98	0	0	40	0	Scp1 DSF=0
COc1ccc(CN2C(=O)C(Cc3ccccc3)Nc3ncnc(N4CCN(c5ccccc5)CC4)c32)cc1 (stereo not given)	0	0	0	0	0	0	-	-
O=C(O)c1ccc(COc2ccccc2/C=C2/NC(=O)N(c3cccc(Cl)c3)C2=O)cc1	0	0	0	66	0	0	65	0	Scp1 DSF=0
Cc1cccc(NC(=O)CN2C(=O)N/C(=C\c3ccccc3OCc3ccc(C(=O)O)cc3)C2=O)c1	0	0	0	85	0	0	74	0	Scp1 DSF=0
O=C(c1cc(S(=O)(=O)N2CCOCC2)ccc1F)N(Cc1nnc(-c2ccccc2Cl)o1)C1CC1	0	0	0	55	0	0	0	0
C[C@H](CO)N1C[C@H](C)[C@@H](CN(C)Cc2ccc(C(=O)O)cc2)Oc2c(NS(=O)(=O)c3cn(C)cn3)cccc2C1=O	0	0	0	61.6	0	0	0	0
CCCCn1c(N)c(N(CCOC)C(=O)COc2ccc(Cl)cc2)c(=O)[nH]c1=O	0	0	0	0	0	0	-	-
N=c1ncn(Cc2ccccc2)c2nc(SCCOc3ccccc3)[nH]c12	0	0	0	0	0	0	-	-
